# Where two headings read alike, the source gives them in different places. Where a SMILES comes first, the peptide text is derived from it. The star is where a group is joined. 5FAM = O=C1OC2(c3ccc(O)cc3Oc3cc(O)ccc32)c2ccc(C(=O)*)cc21
# Experiments:
# [1] = target: T1, SRPK1 (Homo sapiens, UniProt Q96SB4); test: Steady-state kinetic phosphorylation assay, SRPK1; assay type: biochemical
# Procedure, shortened: (§1)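 His6-tagged kinase (full length, N-terminal deletion, or SID deletion with RRQ linker) from E. coli BL21(DE3), Ni-purified; refolded His6-SRSF1 substrate. Reaction: 50 mM MOPS pH 7.4, 10 mM Mg2+, 1 mg/mL BSA, 23 °C, started with 100 μM 32P-ATP (600-1000 cpm/pmol). Quenched in SDS loading buffer; bands excised and counted. Initial velocities vs total SRSF1 or ATP fit to Michaelis-Menten; kcat = Vmax/total enzyme.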
# [2] = system: SRPK1(ΔN); test: Steady-state kinetic phosphorylation assay, SRPK1; assay type: biochemical; details: for Km: substrate SRSF1, pH 7.4, 23° C
# Procedure, shortened: as §1
# [3] = system: SRPK1(ΔS); test: Steady-state kinetic phosphorylation assay, SRPK1; assay type: biochemical; details: for Km: substrate SRSF1, pH 7.4, 23° C
# Procedure, shortened: as §1
# [4] = system: SRPK1(ΔN); test: Competition assay; assay type: biochemical; details: removal of the N-terminus; wt-SRSF1
# Target sequence in this assay (Q96SB4 76-655 limits assumed, stated change not applied): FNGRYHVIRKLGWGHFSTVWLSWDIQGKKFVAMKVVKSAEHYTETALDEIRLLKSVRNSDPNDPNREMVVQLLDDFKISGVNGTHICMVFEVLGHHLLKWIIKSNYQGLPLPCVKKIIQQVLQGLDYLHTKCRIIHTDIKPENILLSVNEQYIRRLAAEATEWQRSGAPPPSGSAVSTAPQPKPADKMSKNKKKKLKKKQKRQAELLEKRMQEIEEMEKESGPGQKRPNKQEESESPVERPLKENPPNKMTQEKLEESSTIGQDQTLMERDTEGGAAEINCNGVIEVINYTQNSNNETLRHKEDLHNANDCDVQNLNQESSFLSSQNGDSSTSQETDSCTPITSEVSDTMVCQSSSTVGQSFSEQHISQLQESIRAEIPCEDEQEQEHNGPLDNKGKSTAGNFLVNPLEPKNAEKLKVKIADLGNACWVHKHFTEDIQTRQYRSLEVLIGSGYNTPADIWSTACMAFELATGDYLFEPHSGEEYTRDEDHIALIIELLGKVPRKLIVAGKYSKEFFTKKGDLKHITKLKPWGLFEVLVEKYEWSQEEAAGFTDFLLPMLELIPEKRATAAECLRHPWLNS
# [5] = target: SRPK1(ΔS); test: Competition assay; assay type: biochemical; details: removal of the SID
# [6] = target: T1, SRPK1; test: Single turnover phosphorylation, SRPK1; assay type: biochemical
# [7] = system: SRPK1(ΔS); test: Single turnover phosphorylation, SRPK1; assay type: biochemical
# [8] = target: T1, SRPK1; details: SRPK1 complex with SRSF1; ref [15]; [18]; cited from earlier work
# [9] = target: T1, SRPK1; details: cited from earlier work
# [10] = target: T1, SRPK1; test: Fluorescent Arg-Ser peptide binding, SRPK1; details: for fluorescence emission change: addition of SRPK1 (25, 50, 75 nM) to 10 nM peptide
# [11] = system: SRPK1(ΔN); test: Fluorescent Arg-Ser peptide binding, SRPK1; details: removal of the N-terminus; both peptides
# [12] = target: T1, SRPK1; assay type: biochemical; details: steady-state kinetic studies; data not shown
# [13] = target: SRPK1 (SR-specific protein kinase 1), full-length wild type (UniProt Q96SB4); test: kinetic competition assay
# Sequence of SRPK1 (SR-specific protein kinase 1), full-length wild type (Q96SB4 whole entry): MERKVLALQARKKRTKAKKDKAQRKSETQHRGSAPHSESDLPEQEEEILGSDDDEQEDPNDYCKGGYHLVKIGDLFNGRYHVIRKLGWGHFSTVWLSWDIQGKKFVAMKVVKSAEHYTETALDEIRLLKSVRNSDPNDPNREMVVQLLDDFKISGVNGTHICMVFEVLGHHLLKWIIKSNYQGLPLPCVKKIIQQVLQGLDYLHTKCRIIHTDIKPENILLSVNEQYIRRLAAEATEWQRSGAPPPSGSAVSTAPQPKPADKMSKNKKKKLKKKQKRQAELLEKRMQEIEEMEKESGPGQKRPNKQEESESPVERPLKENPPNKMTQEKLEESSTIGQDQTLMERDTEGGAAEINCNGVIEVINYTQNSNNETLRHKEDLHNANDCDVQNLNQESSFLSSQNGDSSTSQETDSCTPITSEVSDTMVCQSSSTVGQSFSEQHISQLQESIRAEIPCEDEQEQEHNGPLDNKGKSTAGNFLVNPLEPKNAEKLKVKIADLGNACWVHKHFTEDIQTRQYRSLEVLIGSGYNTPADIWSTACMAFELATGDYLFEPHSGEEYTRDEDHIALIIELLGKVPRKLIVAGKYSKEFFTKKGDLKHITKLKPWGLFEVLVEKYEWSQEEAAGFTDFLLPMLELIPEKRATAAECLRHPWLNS
# [14] = target: SRPK1(ΔN), SRPK1 lacking the full-length N-terminus; test: kinetic competition assay
# Sequence of SRPK1(ΔN), SRPK1 lacking the full-length N-terminus (Q96SB4 71-655, stated change not applied): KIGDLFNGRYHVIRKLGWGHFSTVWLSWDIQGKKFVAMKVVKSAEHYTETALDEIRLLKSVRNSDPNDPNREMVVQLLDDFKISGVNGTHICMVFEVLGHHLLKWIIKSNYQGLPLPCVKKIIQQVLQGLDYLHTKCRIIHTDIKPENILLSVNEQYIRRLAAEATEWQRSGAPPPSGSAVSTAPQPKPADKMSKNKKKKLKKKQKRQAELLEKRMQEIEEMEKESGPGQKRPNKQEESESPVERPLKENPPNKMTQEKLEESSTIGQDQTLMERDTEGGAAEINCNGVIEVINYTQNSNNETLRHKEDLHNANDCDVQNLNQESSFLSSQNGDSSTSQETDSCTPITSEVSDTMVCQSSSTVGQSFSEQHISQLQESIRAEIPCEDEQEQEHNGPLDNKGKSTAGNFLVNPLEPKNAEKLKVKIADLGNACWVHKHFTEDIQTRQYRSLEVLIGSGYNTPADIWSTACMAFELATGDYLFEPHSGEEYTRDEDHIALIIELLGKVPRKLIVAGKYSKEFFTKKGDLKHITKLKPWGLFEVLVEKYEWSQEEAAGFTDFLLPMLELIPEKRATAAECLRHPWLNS
# [15] = target: SRPK1(ΔS), SRPK1 lacking the spacer insert domain (SID); test: kinetic competition assay
# [16] = SRPK1 2 μM, SRSF1 100 nM, ^32P-ATP start, double exponential fit
# [17] = SRPK1 2 μM, SRSF1 100 nM, double exponential fit
# [18] = wild-type kinase, single turnover
# T1 sequence (Q96SB4 whole entry, species assumed): as the sequence (Q96SB4 whole entry) above
compound,measurement,setting,value
"SRSF1: human alternative splicing factor or ASF/SF2; prototype SR protein, SRPK1 substrate",kcat,"[1]; 50 mM MOPS pH 7.4, 10 mM Mg^2+, 1 mg/mL BSA, ^32P-ATP, 23° C, Michaelis-Menten fit",0.5 ± 0.033 s⁻¹
same,Km,"[1]; read-out: Km,SR (Km for SRSF1), substrate SRSF1, pH 7.4, 23° C",0.12 ± 0.02 µM
same,"increase of Km,SR",[2]; SRPK1(ΔN) versus SRPK1,3 fold
same,lowering of turnover (kcat),[2]; SRPK1(ΔN) versus SRPK1,about 5 fold
same,kcat,"[2]; SRPK1(ΔN), 50 mM MOPS pH 7.4, 10 mM Mg^2+, 1 mg/mL BSA, ^32P-ATP, 23° C, Michaelis-Menten fit",0.108 ± 0.015 s⁻¹
same,"enhancement of catalysis by N-terminus (kcat/Km,SR)",[2]; SRPK1 versus SRPK1(ΔN),about 20 fold
same,Km,"[2]; read-out: Km,SR (Km for SRSF1), SRPK1(ΔN)",0.63 ± 0.07 µM
same,"effect of insert (SID) on Km,SR",[3]; SRPK1(ΔS) versus SRPK1,no effect
same,lowering of turnover (kcat),[3]; SRPK1(ΔS) versus SRPK1,about 5 fold
same,kcat,"[3]; SRPK1(ΔS), 50 mM MOPS pH 7.4, 10 mM Mg^2+, 1 mg/mL BSA, ^32P-ATP, 23° C, Michaelis-Menten fit",0.0733 ± 0.0067 s⁻¹
same,"enhancement of catalysis by insert (kcat/Km,SR)",[3]; SRPK1 versus SRPK1(ΔS),about 5 fold
same,Km,"[3]; read-out: Km,SR (Km for SRSF1), SRPK1(ΔS)",0.12 ± 0.02 µM
same,decrease of SR protein binding affinity (KI),[4],2-3 fold
same,effect of SID removal on KI / binding affinity,[5],no effect
same,"rate constant, fast phase",[6]; [16],6 min⁻¹
same,"rate constant, slow phase",[6]; [16],0.2 min⁻¹
same,"amplitude, fast phase",[6]; [17],12 sites
same,"amplitude, slow phase",[6]; [17],3 sites
same,extent of phosphorylation,"[6]; SRPK1, single turnover",approx. 15 sites
same,time to completion of fast phase,[6]; [18],1 to 2 min
same,time to completion of slower phase,[6]; [18],20 to 30 min
same,extent of phosphorylation,[7],approx 13 sites
same,Kd,[8],20 to 50 nM
same,serines rapidly phosphorylated in RS1,"[9]; SRSF1, SRPK1, strict C-to-N-terminal direction, ref [7], [10]",10-12 serines
same,additional serines slowly modified in RS2,"[9]; SRSF1, SRPK1, shown previously, ref none printed in this sentence",about 3 serines
N=C(N)NCCC[C@H](NC(=O)c1ccc2c(c1)C(=O)OC21c2ccc(O)cc2Oc2cc(O)ccc21)C(=O)N[C@@H](CO)C(=O)N[C@@H](CCCNC(=N)N)C(=O)N[C@@H](CO)C(=O)N[C@@H](CCCNC(=N)N)C(=O)N[C@@H](CO)C(=O)N[C@@H](CCCNC(=N)N)C(=O)N[C@@H](CO)C(=O)N[C@@H](CCCNC(=N)N)C(=O)N[C@@H](CO)C(=O)N[C@@H](CCCNC(=N)N)C(=O)N[C@@H](CO)C(=O)N[C@@H](CCCNC(=N)N)C(=O)N[C@@H](CO)C(=O)N[C@@H](CCCNC(=N)N)C(=O)N[C@@H](CO)C(=O)N[C@@H](CCCNC(=N)N)C(=O)N[C@@H](CO)C(=O)N[C@@H](CCCNC(=N)N)C(=O)N[C@@H](CO)C(=O)N[C@@H](CCCNC(=N)N)C(=O)N[C@@H](CO)C(=O)N[C@@H](CCCNC(=N)N)C(=O)N[C@@H](CO)C(=O)N[C@@H](CCCNC(=N)N)C(=O)N[C@@H](CO)C(=O)N[C@@H](CCCNC(=N)N)C(=O)N[C@@H](CO)C(=O)N[C@@H](CCCNC(=N)N)C(=O)N[C@@H](CO)C(=O)N[C@@H](CCCNC(=N)N)C(=O)N[C@@H](CO)C(=O)O [Fl-(RS)16] (5FAM-RSRSRSRSRSRSRSRSRSRSRSRSRSRSRSRS-OH; N-terminus and C-terminus assumed),fluorescence emission change,[10],increases in the fluorescence emission spectra
same,affinity of 32-residue peptide compared to the 16-residue peptide,"[10]; in all cases (SRPK1, SRPK1(ΔN), SRPK1(ΔS))",either equivalent or a 2-fold greater affinity
same,reduction of peptide binding affinity,[11],about 15 fold
same,inhibition of SRSF1 phosphorylation,[12],competitively inhibits SRSF1 phosphorylation
N=C(N)NCCC[C@H](NC(=O)c1ccc2c(c1)C(=O)OC21c2ccc(O)cc2Oc2cc(O)ccc21)C(=O)N[C@@H](CO)C(=O)N[C@@H](CCCNC(=N)N)C(=O)N[C@@H](CO)C(=O)N[C@@H](CCCNC(=N)N)C(=O)N[C@@H](CO)C(=O)N[C@@H](CCCNC(=N)N)C(=O)N[C@@H](CO)C(=O)N[C@@H](CCCNC(=N)N)C(=O)N[C@@H](CO)C(=O)N[C@@H](CCCNC(=N)N)C(=O)N[C@@H](CO)C(=O)N[C@@H](CCCNC(=N)N)C(=O)N[C@@H](CO)C(=O)N[C@@H](CCCNC(=N)N)C(=O)N[C@@H](CO)C(=O)O [Fl-(RS)8] (5FAM-RSRSRSRSRSRSRSRS-OH; N-terminus and C-terminus assumed),fluorescence emission change,[10],increases in the fluorescence emission spectra
RS domain of SRSF1 (domain or fragment),Ki,[13],150 nM
same,Ki,[14],830 nM
same,Ki,[15],140 nM
"Nc1ncnc2c1ncn2[C@@H]1O[C@H](COP(=O)(O)OP(=O)(O)OP(=O)(O)O)[C@@H](O)[C@H]1O [ATP, reference compound]",Km,"[1]; read-out: Km,ATP (Km for ATP), substrate SRSF1, pH 7.4, 23° C",5 ± 0.5 µM
same,"increase of Km,ATP",[2]; N-terminal deletion versus SRPK1,2-5 fold
same,Km,"[2]; read-out: Km,ATP (Km for ATP), SRPK1(ΔN)",9 ± 2 µM
same,"increase of Km,ATP",[3]; SID deletion versus SRPK1,2-5 fold
same,Km,"[3]; read-out: Km,ATP (Km for ATP), SRPK1(ΔS)",28 ± 7 µM
